Calls of active or inactive are those of the source.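 How the source made its calls, unless noted: active means viability at or under a set limit in both replicates, limit being median viability minus 3 SD (cut at about 48% in these data, passing the limit was not always enough); inconclusive means at or under the limit in just one replicate; inactive means at or above the limit in both replicates.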
Experiments:
[1] = Her2 expression decrease, cell viability multiplex – SKBR3 breast tumor cells, AlphaScreen, ATP viability, primary screen (AID 461;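 active means Her2 level under about 52% in both replicate screens, with viability over 70% of control, limit read from the data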;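 on Her2 level: lower value means less Her2 protein in the cells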;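 on viability: percent of carrier control wells set as 100% viability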); conditions: SKBR3 Her2 protein level, 18-24 h, measured here: SKBR3 viability, ATP luminescence, at 10 µM
[2] = biological target: Receptor tyrosine-protein kinase erbB-2 (Homo sapiens) (UniProt P04626); assay: as above; conditions: 18-24 h, at 10 µM, stronger effect = lower value
[3] = reduced viability of SK-BR-3 breast cancer cells – cell-based, 24 h, human, pilot screen (AID 572;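 active means viability at or below 10% of carrier control in both of two separate runs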;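 further: compound exposure lasted between 18 and 24 h rather than exactly 24 h; 100% = carrier-treated control wells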); conditions: SK-BR-3 viability, CellTiter-Glo luminescence, at 10 µM, stronger effect = lower value
[4] = HUVEC growth inhibition – cell-based, human, primary screen (AID 575;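 active means viability at or below 30% in both replicate assays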;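 further: 100% = median of untreated cell wells with 0.1% DMSO on each plate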); conditions: HUVEC proliferation, CellTiter-Glo luminescence, 72 h; at 10 µM; stronger effect = lower value
Summary of the method: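 material = primary HUVEC, no more than 12 passages | input = 1250 cells per well | controls = vehicle and MePR control wells | measured by = CTG luminescence | times = 72 h compound incubation | format = collagen-coated 384-well format | read-out = % viability vs DMSO wells | doses = single 10 µM dose, 0.1% DMSO, from 5x medium stock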

[5] = H69AR cell proliferation blockers – human, duplicate replicates, primary screen (AID 580); conditions: H69AR lung tumor cells viability, ATP luminescence, 72 h; at 10 µM; stronger effect = lower value;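 further: 100% = mean luminescence of untreated wells and 0% = no signal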
[6] = MRP1 drug-resistance reversers in H69AR cells – cell-based, doxorubicin co-treatment, pilot screen (AID 601;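 active means viability loss from added drug above about 55%, and viability with drug at most 40%, in both replicates, limit read from the data, passing the limit was not always enough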); conditions: CellTiter-Glo, 72 h, at 10 µM; for differential viability (reversal): stronger effect = higher value
[7] = yeast transport mutant growth inhibition pilot in 384-well plates, post-Golgi transport modulator project (AID 636; in the data active means inhibition above about 31%); conditions: absorbance 615 nm, about 18 h, stronger effect = higher value
[8] = growth suppression of yeast trafficking mutant, preliminary HTS, modulators of trafficking downstream of Golgi apparatus project, 1536-format plate, OD 615 nm (AID 637; in the data active means inhibition above about 30%); conditions: yeast transport mutant growth, absorbance 615 nm, 18 h; stronger effect = higher value
[9] = H69AR cells + 2 uM doxorubicin, measured here: viability with 2 uM doxorubicin, stronger effect = lower value
[10] = H69AR cells, compound alone cytotoxicity

Receptor tyrosine-protein kinase erbB-2 (Homo sapiens), sequence (P04626 whole entry, looked up): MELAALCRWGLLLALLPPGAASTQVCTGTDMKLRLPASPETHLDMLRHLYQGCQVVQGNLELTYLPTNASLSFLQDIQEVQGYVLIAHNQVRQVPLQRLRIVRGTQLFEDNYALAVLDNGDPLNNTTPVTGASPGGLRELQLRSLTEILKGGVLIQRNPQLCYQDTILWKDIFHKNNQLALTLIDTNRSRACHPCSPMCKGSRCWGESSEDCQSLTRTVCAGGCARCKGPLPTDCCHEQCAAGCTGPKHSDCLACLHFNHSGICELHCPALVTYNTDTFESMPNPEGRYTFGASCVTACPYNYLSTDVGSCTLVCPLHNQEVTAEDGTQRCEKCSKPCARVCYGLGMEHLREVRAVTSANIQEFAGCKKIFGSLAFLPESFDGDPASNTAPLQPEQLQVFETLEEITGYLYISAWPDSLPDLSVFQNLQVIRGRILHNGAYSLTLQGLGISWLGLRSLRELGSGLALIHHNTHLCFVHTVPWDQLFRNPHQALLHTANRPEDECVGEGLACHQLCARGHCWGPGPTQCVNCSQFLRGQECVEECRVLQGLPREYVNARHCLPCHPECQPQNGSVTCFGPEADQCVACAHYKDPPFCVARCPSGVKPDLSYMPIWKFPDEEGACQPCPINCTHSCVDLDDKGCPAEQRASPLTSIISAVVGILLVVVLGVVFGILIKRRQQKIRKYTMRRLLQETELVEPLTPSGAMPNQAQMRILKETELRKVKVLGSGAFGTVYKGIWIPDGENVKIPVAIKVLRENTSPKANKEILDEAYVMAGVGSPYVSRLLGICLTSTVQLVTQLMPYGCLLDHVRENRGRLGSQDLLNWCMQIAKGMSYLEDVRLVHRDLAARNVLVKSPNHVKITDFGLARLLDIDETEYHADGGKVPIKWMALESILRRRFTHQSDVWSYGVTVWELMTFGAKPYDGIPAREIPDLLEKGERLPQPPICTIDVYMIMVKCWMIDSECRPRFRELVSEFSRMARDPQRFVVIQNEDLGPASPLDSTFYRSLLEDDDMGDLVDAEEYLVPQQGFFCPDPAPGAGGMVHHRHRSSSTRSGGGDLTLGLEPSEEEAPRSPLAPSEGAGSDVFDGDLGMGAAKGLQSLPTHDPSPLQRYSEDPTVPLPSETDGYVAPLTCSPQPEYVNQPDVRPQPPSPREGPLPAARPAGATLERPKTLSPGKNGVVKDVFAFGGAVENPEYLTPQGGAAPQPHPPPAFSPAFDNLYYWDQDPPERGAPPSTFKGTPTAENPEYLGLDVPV

With COc1ccc(OC)c(C(=O)c2coc3ccc(O)c(CN4CCOCC4)c23)c1 the viability [1] was 95.5%, the Her2 level [2] was 78% (inactive) and the viability [3] was 95.5% (inactive). The viability [4] was 97.8% (inactive), the viability [5] was 90.1% (inactive) and the differential viability (reversal) ([6]; H69AR cells + 2 uM doxorubicin) was -4.02% (inactive). The viability [6, 9] was 94.1%, the viability [6, 10] was 90.1% and the inhibition [7] was -5.07% (inactive). For the same compound, the inhibition [8] was -8.73% (inactive).
With COc1cccc(NC(=O)N2CCCC2C(=O)NC(C)C)c1 (stereo not given) the viability [1] was 112%, the Her2 level [2] was 78% (inactive) and the viability [3] was 112% (inactive). For the same compound, the viability [4] was 82.6% (inactive), the viability [5] was 99.1% (inactive) and the differential viability (reversal) ([6]; H69AR cells + 2 uM doxorubicin) was 11.2% (inactive). The viability [6, 9] was 87.8%, the viability [6, 10] was 99.1% and the inhibition [7] was -5.07% (inactive). The inhibition [8] was 9.51% (inactive).
For CCCOc1ccc(N2C(=O)C3ON(c4ccccc4)C(c4ccc(O)c(OC)c4)C3C2=O)cc1 (stereo not given), the viability [1] was 106%, the Her2 level [2] was 100% (inactive) and the viability [3] was 106% (inactive). The viability [4] was 71.6% (inactive), the viability [5] was 93.8% (inactive) and the differential viability (reversal) ([6]; H69AR cells + 2 uM doxorubicin) was 10.6% (inactive). For the same compound, the viability [6, 9] was 83.3%, the viability [6, 10] was 93.8% and the inhibition [7] was -3.03% (inactive). The inhibition [8] was 3.55% (inactive).
With Cc1cc(NC(=O)C23CCC(C)(c4nc5cc(Cl)c(Cl)cc5nc42)C3(C)C)no1 (stereo not given) the viability [1] was 124%, the Her2 level [2] was 96.5% (inactive) and the viability [3] was 124% (inactive). The viability [4] was 88.5% (inactive), the viability [5] was 91.6% (inactive) and the differential viability (reversal) ([6]; H69AR cells + 2 uM doxorubicin) was 14.6% (inactive). For the same compound, the viability [6, 9] was 77.1%, the viability [6, 10] was 91.6% and the inhibition [7] was -3.42% (inactive). For the same compound, the inhibition [8] was 6.29% (inactive).
For COc1ccc(CC(=O)Nc2c3c(nn2-c2cccc(Cl)c2)CS(=O)(=O)C3)cc1, the viability [1] was 84.5%, the Her2 level [2] was 89% (inactive) and the viability [3] was 84.5% (inactive). For the same compound, the viability [4] was 104% (inactive), the viability [5] was 90.2% (inactive) and the differential viability (reversal) ([6]; H69AR cells + 2 uM doxorubicin) was 1.1% (inactive). For the same compound, the viability [6, 9] was 89.1%, the viability [6, 10] was 90.2% and the inhibition [7] was -6.8% (inactive). The inhibition [8] was 3.06% (inactive).
For O=c1c2ccccc2nnn1CSc1nnc2sc3ccccc3n12, the viability [1] was 95%, the Her2 level [2] was 64% (inactive) and the viability [3] was 95% (inactive). The viability [4] was 92.8% (inactive), the viability [5] was 77.5% (inactive) and the differential viability (reversal) ([6]; H69AR cells + 2 uM doxorubicin) was 9.79% (inactive). The viability [6, 9] was 67.7%, the viability [6, 10] was 77.5% and the inhibition [7] was -9.04% (inactive). For the same compound, the inhibition [8] was -1.43% (inactive).
For COC(=O)c1ccc(C2NC(C(=O)O)CS2)cc1 (stereo not given), the viability [1] was 132%, the Her2 level [2] was 103% (inactive) and the viability [3] was 132% (inactive). For the same compound, the viability [4] was 102% (inactive), the viability [5] was 89% (inactive) and the differential viability (reversal) ([6]; H69AR cells + 2 uM doxorubicin) was -8.38% (inactive). For the same compound, the viability [6, 9] was 97.3%, the viability [6, 10] was 89% and the inhibition [7] was -0.79% (inactive). For the same compound, the inhibition [8] was 3.02% (inactive).
With O=C(CCCn1ncn2c(cc3occc32)c1=O)N1CCc2ccccc2C1 the viability [1] was 126%, the Her2 level [2] was 90.5% (inactive) and the viability [3] was 126% (inactive). The viability [4] was 83.8% (inactive), the viability [5] was 84.7% (inactive) and the differential viability (reversal) ([6]; H69AR cells + 2 uM doxorubicin) was -5.79% (inactive). For the same compound, the viability [6, 9] was 90.5%, the viability [6, 10] was 84.7% and the inhibition [7] was -4.21% (inactive). For the same compound, the inhibition [8] was -6.73% (inactive).
In the case of Cn1c(=O)n(Cc2ccc(F)cc2)c(=O)c2c1nc1n2CCCN1Cc1ccccc1, the viability [1] is reported as 88.5%, the Her2 level [2] is reported as 80.5% (inactive) and the viability [3] is reported as 88.5% (inactive). For the same compound, the viability [4] was 78.4% (inactive), the viability [5] was 70.1% (inactive) and the differential viability (reversal) ([6]; H69AR cells + 2 uM doxorubicin) was 37.5% (inactive). For the same compound, the viability [6, 9] was 32.6%, the viability [6, 10] was 70.1% and the inhibition [7] was 0% (inactive). For the same compound, the inhibition [8] was 1.33% (inactive).
For Nc1nc2ccccc2n1C(=O)CCc1ccccc1, the viability [1] was 102%, the Her2 level [2] was 83.5% (inactive) and the viability [3] was 102% (inactive). The viability [4] was 44.8% (inactive), the viability [5] was 48.4% (active) and the differential viability (reversal) ([6]; H69AR cells + 2 uM doxorubicin) was -27.6% (inactive). The viability [6, 9] was 76.1%, the viability [6, 10] was 48.4% and the inhibition [7] was -2.11% (inactive). The inhibition [8] was -2.67% (inactive).
For COc1ccc(C(=O)Nc2cccc(C)c2)cc1S(=O)(=O)N1CCOCC1, the viability [1] was 100%, the Her2 level [2] was 83% (inactive) and the viability [3] was 100% (inactive). The viability [4] was 108% (inactive), the viability [5] was 93.2% (inactive) and the differential viability (reversal) ([6]; H69AR cells + 2 uM doxorubicin) was 7.64% (inactive). For the same compound, the viability [6, 9] was 85.5%, the viability [6, 10] was 93.2% and the inhibition [7] was -5% (inactive). The inhibition [8] was -5.71% (inactive).
In the case of N#Cc1ccc(CSc2nnc(-c3cnccn3)o2)cc1, the viability [1] is reported as 106%, the Her2 level [2] is reported as 110% (inactive) and the viability [3] is reported as 106% (inactive). For the same compound, the viability [4] was 93.8% (inactive), the viability [5] was 106% (inactive) and the differential viability (reversal) ([6]; H69AR cells + 2 uM doxorubicin) was 23.4% (inactive). The viability [6, 9] was 82.5%, the viability [6, 10] was 106% and the inhibition [7] was -0.67% (inactive). For the same compound, the inhibition [8] was -0.97% (inactive).
With CCCCn1c(CN2CCN(c3cccc(Cl)c3)CC2)nc2c1c(=O)n(C)c(=O)n2C the viability [1] was 111%, the Her2 level [2] was 75% (inactive) and the viability [3] was 111% (inactive). For the same compound, the viability [4] was 66.9% (inactive), the viability [5] was 74.7% (inactive) and the differential viability (reversal) ([6]; H69AR cells + 2 uM doxorubicin) was 50.2% (inactive). The viability [6, 9] was 24.5%, the viability [6, 10] was 74.7% and the inhibition [7] was -4.74% (inactive). For the same compound, the inhibition [8] was 6.07% (inactive).
With O=C(C1CCCN(S(=O)(=O)c2cnc[nH]2)C1)N1CCN(c2ccc(Cl)cc2)CC1 (stereo not given) the viability [1] was 85.5%, the Her2 level [2] was 93% (inactive) and the viability [3] was 85.5% (inactive). The viability [4] was 110% (inactive), the viability [5] was 111% (inactive) and the differential viability (reversal) ([6]; H69AR cells + 2 uM doxorubicin) was 14.8% (inactive). The viability [6, 9] was 96%, the viability [6, 10] was 111% and the inhibition [7] was -0.13% (inactive). The inhibition [8] was -4.92% (inactive).
With OC(CNCC1COc2ccccc2O1)COCc1cccs1 (stereo not given) the viability [1] was 98%, the Her2 level [2] was 89.5% (inactive) and the viability [3] was 98% (inactive). For the same compound, the viability [4] was 87.5% (inactive), the viability [5] was 83.1% (inactive) and the differential viability (reversal) ([6]; H69AR cells + 2 uM doxorubicin) was 0.95% (inactive). The viability [6, 9] was 82.1%, the viability [6, 10] was 83.1% and the inhibition [7] was -2.08% (inactive). For the same compound, the inhibition [8] was -7.94% (inactive).
In the case of CCCC(=O)Nc1ccc(NC(=O)C2CC2)cn1, the viability [1] is reported as 108%, the Her2 level [2] is reported as 112% (inactive) and the viability [3] is reported as 108% (inactive). The viability [4] was 105% (inactive), the viability [5] was 102% (inactive) and the differential viability (reversal) ([6]; H69AR cells + 2 uM doxorubicin) was 6.95% (inactive). The viability [6, 9] was 95.4%, the viability [6, 10] was 102% and the inhibition [7] was -1.73% (inactive). The inhibition [8] was 5% (inactive).

— PubChem BioAssay
